What was measured:
Assay type in all cases: functional
Rattus norvegicus [1] = assay: Analgesic activity was assessed for inflamed rat-paw reversal of abnormal (three legged) gait expressed as ED50 (sc)
Outline: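 Yeast (brewers') injected into plantar surface of left hind paw; gait scored 0–2 at 3 h. Rats scoring 2 received compound subcutaneously in normal saline; postdrug scores taken at set intervals. ≥50% gait reduction counted positive; ED50 = dose lowering score 2 to 1 in 50% of rats.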

Rattus norvegicus [2] = assay: Analgesic activity was measured using inflamed rat paw pressure threshold method expressed as ED50 (sc)
Outline: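 Paw-pressure threshold in rats, left hind paw injected with 0.1 mL 20% brewers' yeast; threshold recorded 2 h post-yeast. Compound given subcutaneously in normal saline at times set by duration of action. Positive = ≥100% threshold rise; ED50 with 95% confidence limits via Finney linear arc sine transformation.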

Mus musculus = assay: Analgesic activity was measured using mouse anti-writhing method expressed as ED50 (po)
Outline: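 Mice in pairs; writhing induced by intraperitoneal phenyl-p-quinone 1 mg/kg. Compound given orally in 2% starch suspension with 5% PEG 400 and a drop of Tween 80.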

Rattus norvegicus [3] = assay: Analgesic activity was measured using inflamed rat paw pressure threshold method expressed as ED50 (po)
Outline: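 Modified Randall–Selitto: left hind paw sensitised with 0.1 mL 20% aqueous brewers' yeast, pressure-pain threshold read 2 h after yeast. Oral dosing in 2% starch/5% PEG 400/Tween 80, timed to peak effect. ≥100% threshold elevation positive; ED50 (dose giving this in 50% of rats) with 95% limits by Finney arc sine method.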

Rattus norvegicus [4] = assay: Analgesic activity for inflamed rat-paw reversal of abnormal (three legged) gait expressed as ED50 (po).
Outline: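 Rats given brewers' yeast in plantar surface of left hind paw; 3 h later gait scored 0 (normal) to 2 (maximal abnormal). Rats scoring 2 dosed orally in 2% starch suspension with 5% PEG 400 and Tween 80; gait rescored at set intervals. ED50 = dose reducing score from 2 to 1 in 50% of rats.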

[5] = Mus musculus, po, read-out: ED50
[6] = Rattus norvegicus, po, read-out: ED50

SMILES | ED50 (Mus musculus; [5]) | ED50 (Rattus norvegicus [3]; [6]) | ED50 (Rattus norvegicus [4]; [6]) | also measured
Cl.Oc1cccc(C23CNCC2C3)c1 (stereo not given) | – | – | – | ED50 (Rattus norvegicus [1]): 16 mg/kg; ED50 (Rattus norvegicus [2]): > 25 mg/kg
Cl.FC(F)(F)c1ccc(C23CNCC2C3)cc1 (stereo not given) | > 100 mg/kg | 40 mg/kg | 38 mg/kg | –
CC(C)c1ccc(C23CNCC2C3)cc1.Cl (stereo not given) | 30 mg/kg | – | – | ED50 (Rattus norvegicus [1]): 9 mg/kg; ED50 (Rattus norvegicus [2]): > 25 mg/kg
COc1cccc(C23CC2CN(C)C3)c1.Cl (stereo not given) | – | – | > 100 mg/kg | –
Cl.Clc1cccc(C23CNCC2C3)c1 (stereo not given) | 34 mg/kg | 50 mg/kg | > 50 mg/kg | –
CN1CC2CC2(c2ccc(Cl)cc2)C1.Cl (stereo not given) | < 100 mg/kg | 60 mg/kg | > 50 mg/kg | –
COc1ccc(C23CNCC2C3)cc1.Cl (stereo not given) | 4 mg/kg | 49 mg/kg | 24 mg/kg | –
COc1ccc(C23CNCC2C3)cc1Br.Cl (stereo not given) | – | – | > 25 mg/kg | –
Cl.Fc1ccc(C23CNCC2C3)cc1 (stereo not given) | 34 mg/kg | 14 mg/kg | > 50 mg/kg | –
Cl.FC(F)(F)c1cc(C23CNCC2C3)ccc1Cl (stereo not given) | – | – | 177 mg/kg | –
COc1cccc(C23CNCC2C3)c1.Cl (stereo not given) | – | – | 177 mg/kg | –
Cl.Fc1cccc(C23CNCC2C3)c1 (stereo not given) | 21 mg/kg | 67 mg/kg | > 50 mg/kg | –
Cl.Oc1ccc(C23CNCC2C3)cc1 (stereo not given) | – | – | > 200 mg/kg | –
Cl.Clc1ccc(C23CNCC2C3)cc1Cl (stereo not given) | – | – | 141 mg/kg | –
CCCCCCc1ccc(C23CNCC2C3)cc1.Cl (stereo not given) | – | – | > 50 mg/kg | –
Cc1ccccc1C12CNCC1C2.Cl (stereo not given) | > 50 mg/kg | – | > 50 mg/kg | –
CCOc1ccc(C23CNCC2C3)cc1.Cl (stereo not given) | – | – | 29 mg/kg | –
CC(C)(C)c1ccc(C23CNCC2C3)cc1.Cl (stereo not given) | – | – | > 200 mg/kg | –
Cc1cccc(C23CNCC2C3)c1.Cl (stereo not given) | 18 mg/kg | 25 mg/kg | > 50 mg/kg | –
Cc1ccc(C23CC2CN(CC2CC2)C3)cc1.Cl (stereo not given) | – | – | > 50 mg/kg | –

SMILES | ED50 (Mus musculus; [5]) | ED50 (Rattus norvegicus [3]; [6]) | ED50 (Rattus norvegicus [4]; [6]) | also measured
C=CCN1CC2CC2(c2ccc(C)cc2)C1.Cl (stereo not given) | – | – | > 50 mg/kg | –
Cc1ccc(C23CC2CN(C)C3)cc1.Cl (stereo not given) | 16 mg/kg | 24 mg/kg | 20 mg/kg | –
Brc1ccc(C23CNCC2C3)cc1.Cl (stereo not given) | – | – | 141 mg/kg | –
CN1CC2CC2(c2cccc(O)c2)C1.Cl (stereo not given) | > 50 mg/kg | – | > 50 mg/kg | ED50 (Rattus norvegicus [2]): 25 mg/kg
Cl.Clc1ccccc1C12CNCC1C2 (stereo not given) | – | – | > 100 mg/kg | –
CCc1ccc(C23CNCC2C3)cc1.Cl (stereo not given) | 24 mg/kg | 25 mg/kg | 13 mg/kg | –
CCCCCCN1CC2CC2(c2ccc(C)cc2)C1.Cl (stereo not given) | – | – | > 50 mg/kg | –
Cl.FC(F)(F)c1cccc(C23CNCC2C3)c1 (stereo not given) | 29 mg/kg | 50 mg/kg | 28 mg/kg | –
Cl.c1ccc(C23CNCC2C3)cc1 (single isomer, unassigned; (+)) | – | – | – | ED50 (Rattus norvegicus [3]): 79 mg/kg; ED50 (Rattus norvegicus [4]): 125 mg/kg
Cl.c1ccc(C23CNCC2C3)cc1 (single isomer, unassigned; (-)) | – | – | – | ED50 (Mus musculus): <50 mg/kg; ED50 (Rattus norvegicus [3]): 43 mg/kg; ED50 (Rattus norvegicus [4]): >200 mg/kg
Cc1ccc(C23CNCC2C3)cc1.Cl (single isomer, unassigned; (-)) [BICIFADINE HYDROCHLORIDE] | – | – | – | ED50 (Rattus norvegicus [3]): >25 mg/kg; ED50 (Rattus norvegicus [4]): >200 mg/kg
Cl.Clc1ccc(C23CNCC2C3)cc1 (stereo in doubt; 2a) | – | – | – | ED50 (Mus musculus): 21 mg/kg; ED50 (Rattus norvegicus [3]): 21 mg/kg; ED50 (Rattus norvegicus [4]): 31 mg/kg
Cc1ccc(C23CNCC2C3)cc1.Cl (stereo in doubt; 2b) [BICIFADINE HYDROCHLORIDE] | 13 mg/kg | – | – | ED50 (Rattus norvegicus [1]): 4 mg/kg; ED50 (Rattus norvegicus [3]): 11 mg/kg; ED50 (Rattus norvegicus [4]): 18 mg/kg
Cl.c1ccc(C23CNCC2C3)cc1 (stereo in doubt; 2c) | < 100 mg/kg | 71 mg/kg | – | ED50 (Rattus norvegicus [4]): 70 mg/kg
Cc1ccc(C23CNCC2C3)cc1.Cl (stereo in doubt; 2v) [BICIFADINE HYDROCHLORIDE] | – | – | – | ED50 (Rattus norvegicus [3]): <25 mg/kg; ED50 (Rattus norvegicus [4]): 17 mg/kg
Cl.Clc1ccc(C23CNCC2C3)cc1 (stereo in doubt; 2x) | – | – | – | ED50 (Mus musculus): 19 mg/kg; ED50 (Rattus norvegicus [3]): 13 mg/kg; ED50 (Rattus norvegicus [4]): 25 mg/kg
Cl.Clc1ccc(C23CNCC2C3)cc1 (stereo in doubt; 2y (-)) | – | – | – | ED50 (Mus musculus): <100 mg/kg; ED50 (Rattus norvegicus [3]): >50 mg/kg; ED50 (Rattus norvegicus [4]): 150 mg/kg
CC(=O)Oc1ccccc1C(=O)O [ASPIRIN] | 29 mg/kg | 150 mg/kg | 74 mg/kg | –
COc1ccc2c3c1O[C@H]1[C@@H](O)C=C[C@H]4[C@@H](C2)N(C)CC[C@@]341.COc1ccc2c3c1O[C@H]1[C@@H](O)C=C[C@H]4[C@@H](C2)N(C)CC[C@@]341.O.O=P(O)(O)O.O=P(O)(O)O [CODEINE PHOSPHATE] | 9 mg/kg | 43 mg/kg | 51 mg/kg | –

— ChEMBL document CHEMBL1121824, “1-Aryl-3-azabicyclo[3.1.0]hexanes, a new series of nonnarcotic analgesic agents” (1981)
